Here are results for 3 compounds from article PMC6767012 (Clinical Pharmacology in Drug Development, 2018).

Data set [1] is classed as in vivo, human. Particulars: single oral 180 mg; for Effect of high-fat meal on total exposure (AUC): fed vs fasted; for Reduction of Cmax under fed versus fasted conditions: high-fat meal; for half-life: t1/2 (terminal elimination half-life).
The test system of data set [2] is CYP2C8 and CYP3A4. Particulars: human liver microsomes and hepatocytes; cited from earlier work.
A short description of data set [3]: Food effect study: safety and tolerability. In kind it is in vivo, human. Conditions: for Incidence of treatment-emergent adverse events (TEAEs): single oral 180 mg, healthy subjects. Put shortly:
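Phase 1, single-centre, randomised, open-label, 2-period, 2-sequence crossover in healthy nonsmoking adults aged 18–55, BMI 18–30 kg/m2, at least 50 kg. Single morning oral dose (2 × 90-mg tablets) with about 240 mL water, after an overnight fast of at least 10 h, or with a standardised high-fat meal 30 ± 5 min before dosing. Washout at least 16 days. Adverse events were tracked until 7 days after the last dose, alongside vital signs, haematology, chemistry, urinalysis, physical exams and 12-lead ECG.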

The conditions of data set [4]: single oral 180-mg dose, healthy subjects; cited from earlier work.
Data set [5] concerns ALK resistance mutations. Particulars: nonclinical studies; cited from earlier work.
Data set [6] has as its system ALK+ NSCLC. Particulars: 180 mg orally once daily with 7-day lead-in at 90 mg; crizotinib-refractory ALK+ NSCLC; cited from earlier work.
For data set [7] the following is noted: cited from earlier work.
For data set [8] the following is noted: healthy subjects; cited from earlier work.
For data set [9] the following is noted: patients with advanced ALK+ NSCLC; cited from earlier work.
For data set [10] the following is noted: cited from earlier work. This is another data set of the same source.

Each structure is given as a SMILES string. Read-outs that look alike come from different tables or passages of the source.

As to `COc1cc(N2CCC(N3CCN(C)CC3)CC2)ccc1Nc1ncc(Cl)c(Nc2ccccc2P(C)(C)=O)n1` [Brigatinib], in data set [1], the “Effect of high-fat meal on total exposure (AUC)” value is “no effect” and the “Reduction of Cmax under fed versus fasted conditions” value was determined as 13%. Moreover, in [1] (listed as brigatinib), the “Effect of high-fat meal on total exposure (AUC)” value is “similar” and the “Reduction of Cmax under fed versus fasted conditions” value is recorded as “approximately 13%”. The highest level in data set [1] (human, plasma, po, 180 mg, Geometric mean (% CV), fasted, N = 21) (Cmax) was 701 ng/mL. The Cmax in data set [1] (human, plasma, po, 180 mg, Geometric mean (% CV), fed (high-fat meal), N = 24) came to 605 ng/mL. This compound returned a Cmax in [1] (human, plasma, po, 180 mg, Mean (SD), fed (high-fat meal), healthy subjects, N = 24) of 622 ng/mL. For the same compound, the time to peak (Tmax) in data set [1] (human, plasma, po, 180 mg, Tmax, Median (minimum-maximum), fed (high-fat meal), N = 24) turned out to be 5 h. The same compound showed a half-life in data set [1] (human, plasma, po, 180 mg, Mean (SD), fasted, N = 21) of 31 h. For the same compound, the half-life in data set [1] (human, plasma, po, 180 mg, Mean (SD), fed (high-fat meal), N = 24) is 31.1 h. Also, the Metabolizing enzymes entry in [2] was “cytochrome P450 (CYP)2C8 and CYP3A4”. Also, in [3] (fasted), the Subjects with cough was determined as 24%, the Subjects with headache was determined as 14%, the Subjects with nausea is given as 14% and the Subjects with somnolence is recorded as 14%. For the same compound, the “Incidence of treatment-emergent adverse events (TEAEs)” value in [3] (fasted) came to 48%. In addition, in data set [3] (fasted and fed), the “Abnormalities in laboratory findings, vital signs, ECGs, or physical examination” value is listed as “no clinically significant abnormalities”; the “Deaths or serious TEAEs” value is “No deaths or serious TEAEs”; the “Intensity of TEAEs” value was “mild”. In [3] (fed), this compound had a Subjects with headache of 4%, a Subjects with nausea of 4% and a Subjects with somnolence of 4%. In addition, in [3] (fed (high-fat meal)), the “Incidence of treatment-emergent adverse events (TEAEs)” value is on record as 46%. In data set [4], the “Administered dose excreted in the feces” value is 65% and the “Administered dose excreted in the urine” value is 25%. The “Activity against all ALK resistance mutations tested” value in data set [5] is reported as “potent activity”. In data set [6], the “Confirmed objective response rate” value is given as 56% and the Median progression-free survival is on record as 16.7 months. The “Steady-state systemic exposure versus dose” value in data set [7] (60 mg to 240 mg once daily) was “dose proportional”. Also, in data set [7] (180 mg orally once daily), the “Geometric mean apparent oral clearance at steady-state” value was 10.6 L/h and the “Mean plasma elimination half-life” value was 25 h.

For `C[C@@H](Oc1cc(-c2cnn(C3CCNCC3)c2)cnc1N)c1c(Cl)ccc(F)c1Cl` [Crizotinib], in data set [8], the “Decrease of exposure (both Cmax and AUC) following a high-fat meal” value is on record as 14%.

Turning to `Cc1cc(Nc2ncc(Cl)c(Nc3ccccc3S(=O)(=O)C(C)C)n2)c(OC(C)C)cc1C1CCNCC1` [ceritinib], in data set [9], the “Cmax and AUC0–24 of 450 mg taken with food versus 750 mg fasted” value was “comparable”; the “Incidence of gastrointestinal toxicities, 450 mg with food versus 750 mg fasted” value is “lower incidence”. Further, in data set [10], the “Effect of food on exposure” value was “increases exposure”.

By Cmax is commonly meant the peak of the concentration-time curve. A word on the Tmax: it is the time from dosing to the highest level. The half-life is the time in which the quantity being followed falls by half. Low values mean fast loss, high ones slow loss.
